In ChEMBL document CHEMBL4689842, “EUbOPEN Chemogenomics Library wave 1” (2021):

System: HEK-293T
Test: Multiplex assay against HEK293T;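 for Population Tubulin-Different-Phenotype (%): share of the cells with healthy nuclei that show this phenotype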
Assay type: toxicity, cell-based
Settings: human
Procedure, shortened: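 Phenotypes for tubulin, mitochondrial mass and membrane permeability are expressed as per cents of healthy-nucleus cells. Cells were stained live at seeding with Hoechst33342, BioTracker Green Microtubule Cytoskeleton Dye, MitoTracker Red and Annexin V Alexa Fluor 680, then imaged after compound addition on a CQ1 microscope at 37°C and 5% CO2. Machine-learning gating in CellPathfinder separated Hoechst high-intensity objects from normal cells, divided normal cells by nuclear state (healthy, pyknosed, fragmented) and divided pyknosed cells into mitotic or apoptotic.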

[1] = 12 h, 1 µM, compound concentration 1 uM, replicate 1
[2] = 12 h, 1 µM, compound concentration 1 uM, replicate 2
[3] = 12 h, 10 µM, compound concentration 10 uM, replicate 1
[4] = 12 h, 10 µM, compound concentration 10 uM, replicate 2
[5] = 24 h, 1 µM, compound concentration 1 uM, replicate 1
[6] = 24 h, 1 µM, compound concentration 1 uM, replicate 2
[7] = 24 h, 10 µM, compound concentration 10 uM, replicate 1
[8] = 24 h, 10 µM, compound concentration 10 uM, replicate 2
[9] = 48 h, 1 µM, compound concentration 1 uM, replicate 1
[10] = 48 h, 1 µM, compound concentration 1 uM, replicate 2
[11] = 48 h, 10 µM, compound concentration 10 uM, replicate 1
[12] = 48 h, 10 µM, compound concentration 10 uM, replicate 2

Structure (SMILES): C[C@@H](NCCCc1cccc(C(F)(F)F)c1)c1cccc2ccccc12.Cl [CINACALCET HYDROCHLORIDE]
- Population Apoptotic (%) [1]: 48%
- Population Fragmented Nuclei (%) [1]: 4%
- Population Healthy Nuclei (%) [1]: 49%
- Population Hoechst High Intensity Objects (%) [1]: 8%
- Population Membrane Permeable-Phenotype (%) [1]: 2%
- Population Mitochondria Different-Phenotype (%) [1]: 90%
- Population Mitotic Cells (%) [1]: 51%
- Population Normal (%) [1]: 91%
- Population Pyknosed Nuclei (%) [1]: 46%
- Population Tubulin-Different-Phenotype (%) [1]: 72%
- Total Cell Count [1]: 382
- Population Apoptotic (%) [2]: 16%
- Population Fragmented Nuclei (%) [2]: 7%
- Population Healthy Nuclei (%) [2]: 32%
- Population Hoechst High Intensity Objects (%) [2]: 3%
- Population Membrane Permeable-Phenotype (%) [2]: 6%
- Population Mitochondria Different-Phenotype (%) [2]: 51%
- Population Mitotic Cells (%) [2]: 83%
- Population Normal (%) [2]: 96%
- Population Pyknosed Nuclei (%) [2]: 60%
- Population Tubulin-Different-Phenotype (%) [2]: 67%
- Total Cell Count [2]: 158
- Population Apoptotic (%) [3]: 87%
- Population Fragmented Nuclei (%) [3]: 12%
- Population Healthy Nuclei (%) [3]: 13%
- Population Hoechst High Intensity Objects (%) [3]: 19%
- Population Membrane Permeable-Phenotype (%) [3]: 0%
- Population Mitochondria Different-Phenotype (%) [3]: 95%
- Population Mitotic Cells (%) [3]: 12%
- Population Normal (%) [3]: 80%
- Population Pyknosed Nuclei (%) [3]: 74%
- Population Tubulin-Different-Phenotype (%) [3]: 95%
- Total Cell Count [3]: 195
- Population Apoptotic (%) [4]: 80%
- Population Fragmented Nuclei (%) [4]: 3%
- Population Healthy Nuclei (%) [4]: 11%
- Population Hoechst High Intensity Objects (%) [4]: 4%
- Population Mitotic Cells (%) [4]: 19%
- Population Normal (%) [4]: 95%
- Population Pyknosed Nuclei (%) [4]: 84%
- Population Tubulin-Different-Phenotype (%) [4]: 90%
- Total Cell Count [4]: 193
- Population Apoptotic (%) [5]: 40%
- Population Healthy Nuclei (%) [5]: 61%
- Population Hoechst High Intensity Objects (%) [5]: 7%
- Population Membrane Permeable-Phenotype (%) [5]: 1%
- Population Mitochondria Different-Phenotype (%) [5]: 77%
- Population Mitotic Cells (%) [5]: 59%
- Population Normal (%) [5]: 92%
- Population Pyknosed Nuclei (%) [5]: 30%
- Population Tubulin-Different-Phenotype (%) [5]: 63%
- Total Cell Count [5]: 417
- Population Apoptotic (%) [6]: 28%
- Population Fragmented Nuclei (%) [6]: 8%
- Population Healthy Nuclei (%) [6]: 48%
- Population Hoechst High Intensity Objects (%) [6]: 4%
- Population Membrane Permeable-Phenotype (%) [6]: 6%
- Population Mitochondria Different-Phenotype (%) [6]: 47%
- Population Mitotic Cells (%) [6]: 71%
- Population Normal (%) [6]: 95%
- Population Pyknosed Nuclei (%) [6]: 43%
- Population Tubulin-Different-Phenotype (%) [6]: 60%
- Total Cell Count [6]: 201
- Population Apoptotic (%) [7]: 87%
- Population Fragmented Nuclei (%) [7]: 15%
- Population Healthy Nuclei (%) [7]: 15%
- Population Hoechst High Intensity Objects (%) [7]: 19%
- Population Membrane Permeable-Phenotype (%) [7]: 3%
- Population Mitotic Cells (%) [7]: 12%
- Population Normal (%) [7]: 80%
- Population Pyknosed Nuclei (%) [7]: 68%
- Population Tubulin-Different-Phenotype (%) [7]: 96%
- Total Cell Count [7]: 227
- Population Apoptotic (%) [8]: 86%
- Population Fragmented Nuclei (%) [8]: 4%
- Population Healthy Nuclei (%) [8]: 18%
- Population Hoechst High Intensity Objects (%) [8]: 8%
- Population Membrane Permeable-Phenotype (%) [8]: 6%
- Population Mitochondria Different-Phenotype (%) [8]: 100%
- Population Mitotic Cells (%) [8]: 13%
- Population Normal (%) [8]: 91%
- Population Pyknosed Nuclei (%) [8]: 76%
- Population Tubulin-Different-Phenotype (%) [8]: 84%
- Total Cell Count [8]: 198
- Population Apoptotic (%) [9]: 27%
- Population Fragmented Nuclei (%) [9]: 7%
- Population Healthy Nuclei (%) [9]: 79%
- Population Membrane Permeable-Phenotype (%) [9]: 1%
- Population Mitochondria Different-Phenotype (%) [9]: 43%
- Population Mitotic Cells (%) [9]: 72%
- Population Pyknosed Nuclei (%) [9]: 12%
- Population Tubulin-Different-Phenotype (%) [9]: 48%
- Total Cell Count [9]: 730
- Population Apoptotic (%) [10]: 21%
- Population Fragmented Nuclei (%) [10]: 3%
- Population Healthy Nuclei (%) [10]: 74%
- Population Hoechst High Intensity Objects (%) [10]: 5%
- Population Membrane Permeable-Phenotype (%) [10]: 9%
- Population Mitochondria Different-Phenotype (%) [10]: 23%
- Population Mitotic Cells (%) [10]: 78%
- Population Normal (%) [10]: 94%
- Population Pyknosed Nuclei (%) [10]: 22%
- Population Tubulin-Different-Phenotype (%) [10]: 57%
- Total Cell Count [10]: 266
- Population Apoptotic (%) [11]: 90%
- Population Fragmented Nuclei (%) [11]: 24%
- Population Healthy Nuclei (%) [11]: 12%
- Population Hoechst High Intensity Objects (%) [11]: 18%
- Population Membrane Permeable-Phenotype (%) [11]: 0%
- Population Mitochondria Different-Phenotype (%) [11]: 100%
- Population Mitotic Cells (%) [11]: 9%
- Population Normal (%) [11]: 81%
- Population Pyknosed Nuclei (%) [11]: 63%
- Population Tubulin-Different-Phenotype (%) [11]: 86%
- Total Cell Count [11]: 216
- Population Apoptotic (%) [12]: 89%
- Population Fragmented Nuclei (%) [12]: 6%
- Population Healthy Nuclei (%) [12]: 18%
- Population Hoechst High Intensity Objects (%) [12]: 9%
- Population Membrane Permeable-Phenotype (%) [12]: 8%
- Population Mitochondria Different-Phenotype (%) [12]: 94%
- Population Mitotic Cells (%) [12]: 10%
- Population Normal (%) [12]: 90%
- Population Pyknosed Nuclei (%) [12]: 75%
- Population Tubulin-Different-Phenotype (%) [12]: 70%
- Total Cell Count [12]: 203
